“Also recorded” adds a separate entry of the source. Where two headings read alike, the source gives them in different places.
Assays:
[1] = tested on: laser-induced glaucoma model in monkeys; conditions: at 6 h, cited from earlier work
[2] = cited from earlier work
[3] = tested on: hTM-80 cells; assay: Superoxide dismutase activity assay; format: cell-based, human; conditions: 100 µM, overnight/24 h
[4] = tested on: normotensive rat eyes; assay: IOP measurement in normotensive Sprague Dawley rats; format: in vivo; conditions: Travoprost 0.004% single eye drop, 6 h time point only
Method in brief: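 Adult (10-week) female Sprague Dawley rats, n = 3/group, housed under dim light (90 lux) and dosed under a masked protocol. Each received a single 30 µl topical drop in PBS: saline vehicle, 0.004% travoprost positive control, or test compound. IOP was read by TonoLab rebound tonometry at 0, 3, 6, 24, 48 and 72 h. The contralateral eye served as control. Dosing was repeated three times per rat after 7-day washouts. Rank-sum test, mean ± SEM.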

In the case of `CC1(C)CC(O[N+](=O)[O-])CC(C)(C)N1[O]` [4-nitro-TEMPOL], the IOP lowering ([1]; dose 150 µg/eye drop) is listed as 20%.

In the case of `O=[N+]([O-])OCC(CO[N+](=O)[O-])O[N+](=O)[O-]` [GTN, glyceryl trinitrate], the IOP lowering ([1]; dose 500 µg) is listed as 13%.

In the case of `O=C(CCC/C=C\C[C@@H]1[C@@H](CC[C@@H](O)CCc2ccccc2)[C@H](O)C[C@@H]1O)OCCCCO[N+](=O)[O-]` [LBN, Latanoprostene bunod], the IOP-lowering ability [2] is given as −9.0 mm/Hg.

For `CC1(C)CC(N)CC(C)(C)N1[O]` [SA-3, 4-amino TEMPOL], the “SOD enzyme level (in words)” value [3] was “the effect was comparable to that of a standard SOD mimetic SA-3 compound”.

In the case of `[NH-]c1c[n+](N2CCOCC2)no1` [SIN-1, Linsidomine], the “SOD enzyme level (in words)” value [3] was “did not increase the SOD enzyme; also recorded: did not increase the SOD level”.

In the case of `CC(C)OC(=O)CCC/C=C\C[C@@H]1[C@@H](/C=C/[C@@H](O)COc2cccc(C(F)(F)F)c2)[C@H](O)C[C@@H]1O` [Travoprost], the IOP lowering [4] was 14%.

In the case of `CC(C)OC(=O)CCC/C=C\C[C@@H]1[C@@H](CC[C@@H](O)CCc2ccccc2)[C@H](O)C[C@@H]1O` [latanoprost], the IOP-lowering ability [2] is given as −7.7 mm/Hg.

— publication PMC7883929 (Molecular Vision, 2021)
